Results reported in ChEMBL document CHEMBL1914352, “Design, synthesis, docking, and biological evaluation of novel diazide-containing isoxazole- and pyrazole-based histone deacetylase probes” (J Med Chem, 2011).
pIC50: −log10 of the molar value. Calls of active or inactive are those of the source. The calls are words filed in the database; no cut-off is given here.

What was measured:
[1] = target: T1, Matrix metalloproteinase-14 (Homo sapiens, UniProt P50281); assay: Inhibition of MMP14 assessed as activity remaining at […]
[2] = target: T2, Matrix metalloproteinase-9 (Homo sapiens, UniProt P14780); assay: Inhibition of MMP9 assessed as activity remaining at […]
T2 sequence (P14780 whole entry): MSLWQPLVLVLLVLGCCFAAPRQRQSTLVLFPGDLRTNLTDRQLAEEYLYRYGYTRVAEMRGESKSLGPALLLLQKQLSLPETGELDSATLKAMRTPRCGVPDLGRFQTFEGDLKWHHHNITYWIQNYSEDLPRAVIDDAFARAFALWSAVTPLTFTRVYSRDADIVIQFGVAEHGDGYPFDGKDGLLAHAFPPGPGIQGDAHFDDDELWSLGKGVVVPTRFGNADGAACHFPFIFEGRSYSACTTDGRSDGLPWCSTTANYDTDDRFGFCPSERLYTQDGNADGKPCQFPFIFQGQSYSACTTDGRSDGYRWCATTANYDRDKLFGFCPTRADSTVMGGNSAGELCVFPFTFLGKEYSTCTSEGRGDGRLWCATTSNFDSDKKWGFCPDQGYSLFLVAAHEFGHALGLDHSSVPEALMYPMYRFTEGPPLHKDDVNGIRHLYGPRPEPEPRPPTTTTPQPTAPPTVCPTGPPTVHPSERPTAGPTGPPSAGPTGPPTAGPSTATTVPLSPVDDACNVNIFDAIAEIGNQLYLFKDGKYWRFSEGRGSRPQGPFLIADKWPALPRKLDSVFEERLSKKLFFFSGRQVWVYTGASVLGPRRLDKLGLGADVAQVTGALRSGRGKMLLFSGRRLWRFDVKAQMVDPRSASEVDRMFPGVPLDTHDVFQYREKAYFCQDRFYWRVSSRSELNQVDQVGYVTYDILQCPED

[3] = target: T3, Stromelysin-1 (Homo sapiens, UniProt P08254); assay: Inhibition of MMP3 assessed as activity remaining at […]
Target sequence in this assay (P08254 100-477 limits assumed): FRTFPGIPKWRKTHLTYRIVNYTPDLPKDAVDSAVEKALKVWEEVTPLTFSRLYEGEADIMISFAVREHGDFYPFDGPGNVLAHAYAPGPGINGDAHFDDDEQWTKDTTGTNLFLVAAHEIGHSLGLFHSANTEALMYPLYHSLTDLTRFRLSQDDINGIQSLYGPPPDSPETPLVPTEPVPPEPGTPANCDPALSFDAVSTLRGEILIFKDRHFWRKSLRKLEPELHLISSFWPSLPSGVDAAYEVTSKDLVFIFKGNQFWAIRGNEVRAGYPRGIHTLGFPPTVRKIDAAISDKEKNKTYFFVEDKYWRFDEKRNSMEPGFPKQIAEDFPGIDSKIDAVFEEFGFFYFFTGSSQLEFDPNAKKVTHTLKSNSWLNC

[4] = target: T4, Interstitial collagenase (Homo sapiens) (UniProt P03956); assay: Inhibition of MMP1 assessed as activity remaining at […]
T4 sequence (whole entry): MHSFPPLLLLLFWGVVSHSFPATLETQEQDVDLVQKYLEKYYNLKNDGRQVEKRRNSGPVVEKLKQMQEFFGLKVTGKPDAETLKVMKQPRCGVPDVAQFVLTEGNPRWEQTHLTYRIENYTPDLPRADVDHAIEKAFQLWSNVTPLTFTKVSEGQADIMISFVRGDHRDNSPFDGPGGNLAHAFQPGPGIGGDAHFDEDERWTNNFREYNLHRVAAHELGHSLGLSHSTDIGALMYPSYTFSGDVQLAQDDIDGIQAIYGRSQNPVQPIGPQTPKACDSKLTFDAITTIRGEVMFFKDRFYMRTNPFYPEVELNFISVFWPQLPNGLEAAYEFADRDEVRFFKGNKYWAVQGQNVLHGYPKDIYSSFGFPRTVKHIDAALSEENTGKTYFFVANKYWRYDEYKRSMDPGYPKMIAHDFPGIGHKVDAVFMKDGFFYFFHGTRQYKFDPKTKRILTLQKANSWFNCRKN

[5] = test system: SH-SY5Y; assay: Cytotoxicity against retinoic acid-differentiated human SH-SY5Y cells assessed as cell survival at 20 uM; type: cell-based
Outline: (§1)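 SH-SY5Y cells are differentiated for 7–8 days in 1% FBS medium with 10 µM retinoic acid, then seeded at 2×10^4 cells/well in 1% FBS medium with 5 µM RA. After 24 h they go into phenol-red-free 1% FBS/RA medium with DMSO or 0.5–50 µM inhibitor, without or with 100 µM LY294002, for 24 h. Readout: XTT viability as % survival vs vehicle, four replicates ± SD, one-way ANOVA with Dunnett.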

[6] = test system: SH-SY5Y; assay: Neuroprotective activity against LY294002-induced stress in retinoic acid differentiated human SH-SY5Y cells assessed as cell survival at 1 uM; type: functional, cell-based; outline: as §1
[7] = test system: SH-SY5Y; assay: Neuroprotective activity against LY294002-induced stress in retinoic acid differentiated human SH-SY5Y cells assessed as cell survival at 0.5 uM; type: functional, cell-based; outline: as §1
[8] = target: T1, Matrix metalloproteinase-14; assay: Inhibition of MMP14
[9] = target: T2, Matrix metalloproteinase-9; assay: Inhibition of MMP9
[10] = target: T3, Stromelysin-1; assay: Inhibition of MMP3
Target sequence in this assay (P08254 whole entry): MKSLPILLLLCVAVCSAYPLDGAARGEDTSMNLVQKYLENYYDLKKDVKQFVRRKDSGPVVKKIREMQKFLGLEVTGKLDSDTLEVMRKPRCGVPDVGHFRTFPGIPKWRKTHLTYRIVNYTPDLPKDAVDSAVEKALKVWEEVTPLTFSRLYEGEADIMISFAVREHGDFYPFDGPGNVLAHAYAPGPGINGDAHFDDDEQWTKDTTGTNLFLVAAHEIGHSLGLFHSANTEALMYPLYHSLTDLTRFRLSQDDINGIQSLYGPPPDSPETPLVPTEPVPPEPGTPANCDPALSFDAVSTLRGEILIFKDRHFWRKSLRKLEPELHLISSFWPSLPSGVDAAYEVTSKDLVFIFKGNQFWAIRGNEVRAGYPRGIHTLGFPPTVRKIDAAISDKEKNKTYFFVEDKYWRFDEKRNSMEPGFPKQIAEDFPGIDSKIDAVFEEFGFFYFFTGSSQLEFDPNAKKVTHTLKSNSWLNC

[11] = target: T5, Interstitial collagenase (Homo sapiens, UniProt P03956); assay: Inhibition of MMP1
T5 sequence (P03956 whole entry): T4 sequence (whole entry)

[12] = test system: HepG2; assay: Induction of apoptosis in human HepG2 cells assessed as hyperacetylation of p53 after 24 hrs by Western blot analysis; type: functional, cell-based
Outline: (§2)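 HepG2 cells are seeded at 2.7×10^5 cells/well in D7 medium (DMEM, 7% FBS), refed after 24 h, and after 1 h at 37 °C treated with DMSO or 1, 5 or 10 µM inhibitor. Lysis is in ice-cold 1% CHAPSO buffer (50 mM Hepes pH 7.4), 45 min at 4 °C. Immunoblots are probed for cleaved caspase 3 Asp175, acetyl-Lys373 p53, total p53 and GAPDH, detected by chemiluminescence, with band densitometry.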

[13] = test system: HepG2; assay: Induction of apoptosis in human HepG2 cells assessed as cleavage of caspase 3 at 1 to 10 uM after 24 hrs by Western blot analysis; type: functional, cell-based; outline: as §2
[14] = test system: HepG2; assay: Induction of apoptosis in human HepG2 cells assessed as hyperacetylation of p53 at 1 to 10 uM by Western blot analysis; type: functional, cell-based; outline: as §2
[15] = test system: HepG2; assay: Induction of apoptosis in human HepG2 cells assessed as cleavage of caspase 3 at 1 to 10 uM after 14 hrs by Western blot analysis; type: functional, cell-based; outline: as §2

| Activity [1] [%] | Activity [2] [%] | Activity [3] [%] | Activity [4] [%] | pIC50 [8] | pIC50 [9] | pIC50 [10] | pIC50 [11] | Compound | Activity [5] | Activity [6] | Activity [7] | Activity [12] | Activity [13] | Activity [14] | Activity [15] |
| --- | --- | --- | --- | --- | --- | --- | --- | --- | --- | --- | --- | --- | --- | --- | --- |
| > 70 | > 70 | > 70 | > 70 | – | – | – | – | [N-]=[N+]=NCc1cc(Cn2cc(NC(=O)CCCCCCC(=O)NO)cn2)cc(N=[N+]=[N-])c1 | Toxic | Active | Active | – | – | – | – |
| – | – | – | – | 5.03 | 4.64 | 4.92 | 3.97 | [N-]=[N+]=NCc1cc(N=[N+]=[N-])cc(C(=O)Nc2ccc(-c3cc(C(=O)NCCCCCCC(=O)NO)no3)cc2)c1 | – | – | – | inactive | Active | inactive | Active |
